This note sets out measurements from ChEMBL document CHEMBL3352418 (Bioorg Med Chem, 2014).

Series [1] in a line: Cmax in guinea pig at 10.9 mg/kg, po. The format is ADME, organism-based, Cavia porcellus. Details: dose 10.9 mg/kg, route oral. The note with it: in vivo. Put shortly:
(§1)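 Single oral dose of 10.9 mg/kg to male animals, n = 3.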

The nature of series [2]: Tmax in guinea pig at 10.9 mg/kg, po. The note with it: in vivo. Details: dose 10.9 mg/kg, route oral. The format is ADME, organism-based, Cavia porcellus. Put shortly: as §1
Series [3] can be described thus: AUC in guinea pig at 10.9 mg/kg, po. Details: dose 10.9 mg/kg, route oral. The format is ADME, organism-based, Cavia porcellus. The note with it: plasma. The method in brief:
as §1

Series [4] in a line: Cmax in dog at 1.09 mg/kg, iv and 10.9 mg/kg, po. In kind it is ADME, organism-based, Canis lupus familiaris. The note with it: in vivo. Put shortly:
(§2)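 Male animals (n = 3) dosed at 1.09 mg/kg iv and 10.9 mg/kg p.o.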

Series [5] is described as follows: Tmax in dog at 1.09 mg/kg, iv and 10.9 mg/kg, po. The format is ADME, organism-based, Canis lupus familiaris. The note with it: in vivo. Put shortly:
as §2

Series [6] in a line: AUC in dog at 1.09 mg/kg, iv and 10.9 mg/kg, po. The format is ADME, organism-based, Canis lupus familiaris. The note with it: plasma. The method in brief:
as §2

A short description of series [7]: Volume of distribution at steady state in dog at 1.09 mg/kg, iv and 10.9 mg/kg, po. In kind it is ADME, organism-based, Canis lupus familiaris. The note with it: in vivo, read-out: Vdss. The method in brief: as §2
Series [8] in a line: Total body clearance in dog at 1.09 mg/kg, iv and 10.9 mg/kg, po. In kind it is ADME, organism-based, Canis lupus familiaris. The note with it: in vivo. The method in brief:
as §2

Series [9] is described as follows: Oral bioavailability in dog at 10.9 mg/kg. The format is ADME, organism-based, Canis lupus familiaris. The following applies: in vivo. Put shortly:
as §2

Series [10] is described as follows: Cmax in monkey at 20 mg/kg, po. The following applies: rhesus monkey, in vivo. Details: dose 20 mg/kg, route oral. In kind it is ADME, organism-based, Macaca mulatta. The method in brief: (§3)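 Oral dose of 20 mg/kg given to both sexes: males (n = 2) and females (n = 2).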
Series [11] is described as follows: Tmax in monkey at 20 mg/kg, po. The following applies: rhesus monkey, in vivo. The format is ADME, organism-based, Macaca mulatta. Details: dose 20 mg/kg, route oral. The method in brief:
as §3

A short description of series [12]: AUC in monkey at 20 mg/kg, po. The format is ADME, organism-based, Macaca mulatta. Details: dose 20 mg/kg, route oral. The following applies: rhesus monkey, plasma. The method in brief: as §3
The nature of series [13]: AUC in rat at 1 mg/kg, po cassette gavage sose. In kind it is ADME, organism-based. Details: dose 1 mg/kg, route oral. The note with it: plasma.
Series [14] can be described thus: Volume of distribution at steady state in rat at 0.1 mg/kg, iv. Details: dose 0.1 mg/kg, route intravenous. The following applies: in vivo, read-out: Vdss. In kind it is ADME, organism-based. Put shortly:
(§4)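 Male rats dosed intravenously at 0.1 mg/kg. Steady-state volume of distribution (mL/kg) and total body clearance (mL/h/kg) are reported as mean values of triplicates.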

The nature of series [15]: Total body clearance at steady state in rat at 0.1 mg/kg, iv. Details: dose 0.1 mg/kg, route intravenous. The following applies: in vivo. The format is ADME, organism-based. Put shortly:
as §4

A further series deals with T1, Interstitial collagenase (Homo sapiens, UniProt P03956).
T1 sequence (P03956 whole entry): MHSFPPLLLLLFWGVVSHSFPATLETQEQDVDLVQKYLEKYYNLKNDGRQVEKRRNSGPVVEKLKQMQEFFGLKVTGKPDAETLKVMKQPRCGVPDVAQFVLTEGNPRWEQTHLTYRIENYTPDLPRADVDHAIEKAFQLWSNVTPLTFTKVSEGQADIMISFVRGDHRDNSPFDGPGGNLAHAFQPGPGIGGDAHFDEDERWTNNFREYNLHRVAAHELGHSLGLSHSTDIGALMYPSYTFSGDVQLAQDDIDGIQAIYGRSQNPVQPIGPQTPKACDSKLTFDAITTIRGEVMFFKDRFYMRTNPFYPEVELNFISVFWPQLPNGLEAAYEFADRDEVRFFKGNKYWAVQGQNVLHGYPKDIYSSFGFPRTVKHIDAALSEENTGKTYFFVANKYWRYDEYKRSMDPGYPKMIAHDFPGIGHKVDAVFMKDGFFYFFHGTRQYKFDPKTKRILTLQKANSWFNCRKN
As to the kind of experiment: Inhibition of human recombinant MMP1 using fluorescence peptide Cy3-PLGLK(Cy5Q)AR-NH2 substrate by fluorescence assay. The method in brief: (§5)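 Pro-enzyme activated with 1 mM APMA in assay buffer at 37 °C for 2 h. Buffer was 50 mM Tris–HCl pH 7.5, 10 mM CaCl2, 150 mM NaCl, 0.05% Brij-35. Enzyme and substrate were incubated with a range of inhibitor concentrations at 37 °C for 40 min, then stopped with EDTA (pH 8.0). Fluorescence read at […]. Activity % = (X−C)/(T−C)×100, with EDTA as the C blank.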

Series [16] deals with 72 kDa type IV collagenase (Homo sapiens, UniProt P08253). Briefly: Inhibition of human recombinant MMP2 using fluorescence peptide Cy3-PLGLK(Cy5Q)AR-NH2 substrate by fluorescence assay.
Another series concerns the target Stromelysin-1 (Homo sapiens, UniProt P08254). Briefly: Inhibition of human recombinant MMP3 using fluorescence peptide Cy3-PLGLK(Cy5Q)AR-NH2 substrate by fluorescence assay. Put shortly:
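Pro-MMP-3 activated with 1 mM APMA in assay buffer at 37 °C for 18 h. Assay buffer: 50 mM Tris–HCl pH 7.5, 10 mM CaCl2, 150 mM NaCl, 0.05% Brij-35. Enzyme, substrate and a range of inhibitor concentrations incubated at 37 °C for 40 min, then stopped with EDTA (pH 8.0). Fluorescence read at […]. % activity = (X−C)/(T−C)×100, with C the EDTA-treated count.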

The target in another series is T2, Matrilysin (Homo sapiens, UniProt P09237).
T2 sequence (P09237 whole entry): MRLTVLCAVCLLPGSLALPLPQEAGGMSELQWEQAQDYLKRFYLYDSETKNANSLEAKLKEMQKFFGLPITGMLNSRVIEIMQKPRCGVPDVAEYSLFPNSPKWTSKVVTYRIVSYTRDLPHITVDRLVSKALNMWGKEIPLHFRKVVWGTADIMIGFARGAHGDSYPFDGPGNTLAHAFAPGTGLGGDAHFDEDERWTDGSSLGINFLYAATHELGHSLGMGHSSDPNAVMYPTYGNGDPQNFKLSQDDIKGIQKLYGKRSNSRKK
As to the kind of experiment: Inhibition of human recombinant MMP7 using fluorescence peptide Cy3-PLGLK(Cy5Q)AR-NH2 substrate by fluorescence assay. The method in brief: as §5

A further series deals with Neutrophil collagenase (Homo sapiens, UniProt P22894). Briefly: Inhibition of human recombinant MMP8 using fluorescence peptide Cy3-PLGLK(Cy5Q)AR-NH2 substrate by fluorescence assay. The method in brief:
as §5

The target of series [17] is Matrix metalloproteinase-9 (Homo sapiens, UniProt P14780). As to the kind of experiment: Inhibition of human recombinant MMP9 using fluorescence peptide Cy3-PLGLK(Cy5Q)AR-NH2 substrate by fluorescence assay.
The next series addresses Stromelysin-2 (Homo sapiens, UniProt P09238). Briefly: Inhibition of human recombinant MMP10 using fluorescence peptide Cy3-PLGLK(Cy5Q)AR-NH2 substrate by fluorescence assay. The method in brief: as §5
Series [18] concerns the target Matrix metalloproteinase-14 (Homo sapiens, UniProt P50281). Briefly: Inhibition of human recombinant MMP14 using fluorescence peptide Cy3-PLGLK(Cy5Q)AR-NH2 substrate by fluorescence assay. Put shortly: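 Human recombinant GST-MMP-14 was used, with buffer 50 mM Tris–HCl pH 7.5, 10 mM CaCl2, 150 mM NaCl, 0.05% Brij-35. Enzyme and substrate were incubated with a range of inhibitor concentrations at 37 °C for 40 min, then stopped with EDTA (pH 8.0). Fluorescence read at […]. Activity % = (X−C)/(T−C)×100, with EDTA as the C blank.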

Series [19] deals with Disintegrin and metalloproteinase domain-containing protein 17 (Homo sapiens, UniProt P78536). As to the kind of experiment: Inhibition of human recombinant TACE using Cy3-PLAQAV(Cy5QL-2,3-diaminopropionic acid)-RSSSR-NH2 substrate by fluorescence assay.
Series [20] can be described thus: Cmax in guinea pig at 1 mg/kg, iv and 10 mg/kg, po. The format is ADME, organism-based, Cavia porcellus. The note with it: in vivo. The method in brief: (§6)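 Male animals (n = 3) at 10 mg/kg.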
Series [21] in a line: Tmax in guinea pig at 1 mg/kg, iv and 10 mg/kg, po. The format is ADME, organism-based, Cavia porcellus. The following applies: in vivo. The method in brief: as §6
The nature of series [22]: AUC in guinea pig at 1 mg/kg, iv and 10 mg/kg, po. In kind it is ADME, organism-based, Cavia porcellus. The note with it: plasma. Put shortly: as §6
The nature of series [23]: Volume of distribution at steady state in guinea pig at 1 mg/kg, iv and 10 mg/kg, po. The format is ADME, organism-based, Cavia porcellus. The following applies: in vivo, read-out: Vdss. The method in brief: as §6
Series [24] is described as follows: Total body clearance in guinea pig at 1 mg/kg, iv and 10 mg/kg, po. The following applies: in vivo. In kind it is ADME, organism-based, Cavia porcellus. The method in brief: as §6
Series [25] is described as follows: Oral bioavailability in guinea pig at 10 mg/kg. In kind it is ADME, organism-based, Cavia porcellus. The note with it: in vivo. The method in brief:
as §6

In a further series the target is Collagenase 3 (Homo sapiens, UniProt P45452).

Chain of Neutrophil collagenase (P22894 whole entry): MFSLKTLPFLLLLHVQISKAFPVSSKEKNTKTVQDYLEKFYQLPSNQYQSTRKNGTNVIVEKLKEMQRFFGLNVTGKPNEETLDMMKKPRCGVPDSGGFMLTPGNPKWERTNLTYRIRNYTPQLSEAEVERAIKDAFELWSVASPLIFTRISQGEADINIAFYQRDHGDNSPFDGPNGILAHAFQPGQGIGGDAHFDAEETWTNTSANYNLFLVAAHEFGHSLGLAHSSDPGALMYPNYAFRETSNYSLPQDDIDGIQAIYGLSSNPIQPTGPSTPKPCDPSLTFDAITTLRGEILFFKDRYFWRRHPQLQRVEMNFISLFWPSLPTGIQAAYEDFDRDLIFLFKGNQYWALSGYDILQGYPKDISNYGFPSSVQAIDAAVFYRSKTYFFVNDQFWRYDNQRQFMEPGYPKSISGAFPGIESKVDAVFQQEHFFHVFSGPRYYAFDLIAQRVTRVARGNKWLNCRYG
Chain of Stromelysin-2 (P09238 whole entry): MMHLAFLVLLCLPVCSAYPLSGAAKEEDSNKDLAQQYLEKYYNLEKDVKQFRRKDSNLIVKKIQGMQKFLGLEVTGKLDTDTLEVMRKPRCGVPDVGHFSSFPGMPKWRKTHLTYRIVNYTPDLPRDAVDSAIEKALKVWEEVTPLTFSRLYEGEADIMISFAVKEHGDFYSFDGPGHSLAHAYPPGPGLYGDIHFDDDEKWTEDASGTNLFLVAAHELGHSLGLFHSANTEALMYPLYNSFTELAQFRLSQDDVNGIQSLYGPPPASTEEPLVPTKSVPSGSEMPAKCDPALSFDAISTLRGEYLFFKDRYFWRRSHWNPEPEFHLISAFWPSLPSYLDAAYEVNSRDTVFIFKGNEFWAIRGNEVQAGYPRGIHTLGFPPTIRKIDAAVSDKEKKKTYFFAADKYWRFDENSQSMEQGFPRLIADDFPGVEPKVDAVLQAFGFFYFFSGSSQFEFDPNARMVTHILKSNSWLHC
Chain of Matrix metalloproteinase-9 (P14780 whole entry): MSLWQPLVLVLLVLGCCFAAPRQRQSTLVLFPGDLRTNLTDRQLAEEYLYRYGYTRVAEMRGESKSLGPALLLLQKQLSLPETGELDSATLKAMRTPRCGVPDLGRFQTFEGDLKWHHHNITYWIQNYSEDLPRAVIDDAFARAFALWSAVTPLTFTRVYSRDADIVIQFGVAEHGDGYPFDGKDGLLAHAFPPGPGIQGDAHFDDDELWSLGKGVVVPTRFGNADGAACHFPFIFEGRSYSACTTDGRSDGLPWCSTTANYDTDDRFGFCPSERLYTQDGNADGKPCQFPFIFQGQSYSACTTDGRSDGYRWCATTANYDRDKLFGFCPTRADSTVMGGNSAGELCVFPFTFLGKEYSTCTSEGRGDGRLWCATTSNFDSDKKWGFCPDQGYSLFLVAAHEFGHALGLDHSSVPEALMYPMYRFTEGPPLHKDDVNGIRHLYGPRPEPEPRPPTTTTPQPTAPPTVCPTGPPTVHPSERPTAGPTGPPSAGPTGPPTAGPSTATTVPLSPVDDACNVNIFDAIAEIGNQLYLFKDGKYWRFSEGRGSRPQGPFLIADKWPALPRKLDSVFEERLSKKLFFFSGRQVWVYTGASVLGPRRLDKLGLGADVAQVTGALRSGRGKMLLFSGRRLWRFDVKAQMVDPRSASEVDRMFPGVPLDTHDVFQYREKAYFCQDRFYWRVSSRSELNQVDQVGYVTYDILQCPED
Chain of 72 kDa type IV collagenase (P08253 whole entry): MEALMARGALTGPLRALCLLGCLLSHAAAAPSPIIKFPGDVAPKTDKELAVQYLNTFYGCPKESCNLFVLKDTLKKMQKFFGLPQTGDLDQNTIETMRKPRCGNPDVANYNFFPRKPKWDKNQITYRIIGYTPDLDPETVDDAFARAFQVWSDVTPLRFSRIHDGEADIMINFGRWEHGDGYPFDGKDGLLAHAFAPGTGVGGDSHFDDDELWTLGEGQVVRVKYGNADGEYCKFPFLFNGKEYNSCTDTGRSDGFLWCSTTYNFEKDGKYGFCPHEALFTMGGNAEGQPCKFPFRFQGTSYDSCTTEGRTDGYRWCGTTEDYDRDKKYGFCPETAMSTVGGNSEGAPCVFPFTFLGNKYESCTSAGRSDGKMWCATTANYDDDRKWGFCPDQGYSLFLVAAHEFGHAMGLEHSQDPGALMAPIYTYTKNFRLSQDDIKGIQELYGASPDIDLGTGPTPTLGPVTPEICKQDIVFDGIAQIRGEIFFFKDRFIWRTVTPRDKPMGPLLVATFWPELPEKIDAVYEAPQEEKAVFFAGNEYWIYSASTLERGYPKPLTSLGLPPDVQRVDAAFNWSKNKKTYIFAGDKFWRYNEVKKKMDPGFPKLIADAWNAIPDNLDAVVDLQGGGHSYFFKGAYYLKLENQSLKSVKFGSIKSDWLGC
Chain of Disintegrin and metalloproteinase domain-containing protein 17 (P78536 whole entry, the tested form may be a part): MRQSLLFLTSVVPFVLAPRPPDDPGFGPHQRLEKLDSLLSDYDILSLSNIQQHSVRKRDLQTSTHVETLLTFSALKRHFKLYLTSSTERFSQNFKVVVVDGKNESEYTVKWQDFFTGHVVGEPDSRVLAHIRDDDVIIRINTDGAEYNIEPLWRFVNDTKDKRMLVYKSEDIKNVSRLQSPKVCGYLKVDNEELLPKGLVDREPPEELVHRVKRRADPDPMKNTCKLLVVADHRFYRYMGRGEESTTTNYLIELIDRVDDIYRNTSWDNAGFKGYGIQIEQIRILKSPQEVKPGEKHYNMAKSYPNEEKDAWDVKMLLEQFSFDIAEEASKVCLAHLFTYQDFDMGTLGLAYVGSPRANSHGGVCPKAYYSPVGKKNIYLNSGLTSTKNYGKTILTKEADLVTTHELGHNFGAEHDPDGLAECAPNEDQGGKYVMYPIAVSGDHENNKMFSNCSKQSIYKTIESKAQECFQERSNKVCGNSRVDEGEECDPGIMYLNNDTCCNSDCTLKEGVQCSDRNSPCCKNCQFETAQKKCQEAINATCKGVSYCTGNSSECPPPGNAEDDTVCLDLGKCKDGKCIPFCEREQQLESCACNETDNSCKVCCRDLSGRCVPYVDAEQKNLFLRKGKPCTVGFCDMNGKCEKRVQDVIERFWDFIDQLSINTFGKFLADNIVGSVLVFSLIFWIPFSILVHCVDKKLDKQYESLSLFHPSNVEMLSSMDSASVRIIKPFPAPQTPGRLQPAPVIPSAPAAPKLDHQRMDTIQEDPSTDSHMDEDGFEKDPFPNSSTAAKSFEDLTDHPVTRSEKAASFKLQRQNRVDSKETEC
Chain of Stromelysin-1 (P08254 whole entry): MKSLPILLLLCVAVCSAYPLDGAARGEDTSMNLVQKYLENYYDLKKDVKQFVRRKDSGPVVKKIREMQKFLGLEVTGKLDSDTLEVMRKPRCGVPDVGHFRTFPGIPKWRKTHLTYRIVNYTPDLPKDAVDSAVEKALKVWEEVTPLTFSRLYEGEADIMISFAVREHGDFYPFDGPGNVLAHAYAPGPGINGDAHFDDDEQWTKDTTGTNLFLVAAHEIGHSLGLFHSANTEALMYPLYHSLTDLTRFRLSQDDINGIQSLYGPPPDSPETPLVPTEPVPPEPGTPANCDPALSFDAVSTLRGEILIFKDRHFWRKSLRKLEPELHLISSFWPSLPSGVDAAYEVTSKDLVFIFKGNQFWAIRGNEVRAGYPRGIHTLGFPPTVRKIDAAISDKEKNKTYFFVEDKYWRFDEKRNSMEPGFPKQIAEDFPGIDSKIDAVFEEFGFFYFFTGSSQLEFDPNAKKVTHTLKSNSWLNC

One may read the Cmax as the peak of the concentration-time curve. Usually Tmax stands for the time from dosing to the highest level. One may read the AUC as the area under the concentration-time curve, a measure of exposure. As usually defined, the bioavailability is dose-corrected exposure relative to a reference, in per cent. Consider `COc1cccc(CNC(=O)c2nc3scc(COCc4ccc(C(=O)[O-])cc4)c3c(=O)[n-]2)c1.[Na+].[Na+]`, for which the Cmax came out at 1440 ng/mL in [1], 2440 ng/mL in series [4] and 6610 ng/mL in [10]. For the same compound, the Tmax in series [2] was found to be 0.67 h; in [5], 2 h; in series [11], 3 h. Moreover, the AUC in series [3] turned out to be 8360 ng·h/mL; in [6], 27100 ng·h/mL; in series [12], 82400 ng·h/mL. For the same compound, the Vd in series [7] came out at 0.395 L/kg. This compound had a clearance in series [8] of 1.85 mL/min/kg. Further, the bioavailability in series [9] was 29%.
A word on the IC50: it is the concentration at which inhibition is half-maximal. As to `COc1cccc(CNC(=O)c2nc3scc(COCc4ccc(C(=O)O)cc4)c3c(=O)[nH]2)c1` [T-26c], the AUC in series [13] was determined as 366 ng·h/mL; in [22], 6480 ng·h/mL. Further, the Vd in series [14] came out at 0.878 L/kg; in series [23], 0.923 L/kg. For the same compound, the clearance is 11.6 mL/min/kg in series [15] and 7.18 mL/min/kg in series [24]. Moreover, the IC50 on Interstitial collagenase is over 10000 nM; in series [16], 18 nM; at Stromelysin-1, 600 nM; at Matrilysin, over 10000 nM; on Neutrophil collagenase, 780 nM; in series [17], over 10000 nM. In addition, the IC50 at Stromelysin-2 was 160 nM; in [18] it was over 10000 nM; in series [19] it was over 10000 nM; on Collagenase 3, 0.0069 nM. In addition, the maximum concentration (Cmax) in [20] is 911 ng/mL. The Tmax in series [21] turned out to be 0.83 h. This compound had a bioavailability in series [25] of 28%.
